{
  "source": "ChEMBL document CHEMBL1147733",
  "about": "“Design, synthesis, and biological evaluation of phosphinopeptides against Trypanosoma cruzi targeting trypanothione biosynthesis” (J Med Chem, 2006)",
  "key": {"Trypanosoma cruzi [1]": {"system": "Trypanosoma cruzi", "test": "Inhibitory activity against Trypanosoma cruzi amastigotes", "assay_type": "functional, organism-based", "conditions": "for pIC50: Trypanosoma cruzi", "in_short": "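Gamma-irradiated L6E9 myoblasts in DMEM/20% fetal calf serum, 24 h at 37 °C, then infected with 4.17 × 10⁶ trypomastigotes/well for 2 h (7% CO2). After washing, medium with 1 µCi/mL [5,6-³H]uracil and drug in ethanol added; TCA-precipitable ³H measured at day 3. Host toxicity up to 50 µM by phase-contrast microscopy; values are means of three experiments.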"}, "Trypanosoma cruzi [2]": {"system": "Trypanosoma cruzi", "test": "Inhibitory activity against Trypanosoma cruzi Y epimastigotes", "assay_type": "functional, organism-based", "in_short": "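Epimastigotes in sterile screw-cap tubes, drugs in absolute ethanol at 1, 5, 15 and 25 µg/mL, each in triplicate; ethanol-only control and medium blank. Growth read as absorbance at 600 nm against medium; percent inhibition = 100 − (ΔA_drug × 100)/ΔA_control, ΔA taken between start and end of culture.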"}},
  "note": "pIC50: −log10 of the molar value.",
  "data": [
    {"smiles": "CCCCP(=O)(O)CNC(=O)[C@H](CC(C)C)NC(=O)CCC(N)C(=O)O", "note": "(some centres not stated)", "values": [
      {"measurement": "pIC50", "setting": "Trypanosoma cruzi [1]", "value": 5.01},
      {"measurement": "pIC50", "setting": "Trypanosoma cruzi [2]", "value": "< 4.30"}
    ]},
    {"smiles": "N#CSCCOc1ccc(Oc2ccccc2)cc1", "values": [
      {"measurement": "pIC50", "setting": "Trypanosoma cruzi [1]", "value": 5.70}
    ]},
    {"smiles": "CCCCCP(=O)(O)CNC(=O)[C@H](CC(C)C)NC(=O)CCC(N)C(=O)O", "note": "(some centres not stated)", "values": [
      {"measurement": "pIC50", "setting": "Trypanosoma cruzi [1]", "value": 4.85},
      {"measurement": "pIC50", "setting": "Trypanosoma cruzi [2]", "value": "< 4.30"}
    ]},
    {"smiles": "CCP(=O)(O)CNC(=O)[C@H](CC(C)C)NC(=O)CCC(N)C(=O)O", "note": "(some centres not stated)", "values": [
      {"measurement": "pIC50", "setting": "Trypanosoma cruzi [1]", "value": "< 4.30"},
      {"measurement": "pIC50", "setting": "Trypanosoma cruzi [2]", "value": "< 4.30"}
    ]},
    {"smiles": "CCCCCCP(=O)(O)CNC(=O)[C@H](CC(C)C)NC(=O)CCC(N)C(=O)O", "note": "(some centres not stated)", "values": [
      {"measurement": "Inhibition", "setting": "Trypanosoma cruzi [1]", "value": 45, "unit": "%"},
      {"measurement": "pIC50", "setting": "Trypanosoma cruzi [1]", "value": "< 4.30"},
      {"measurement": "pIC50", "setting": "Trypanosoma cruzi [2]", "value": "< 4.30"}
    ]},
    {"smiles": "CC(C)C[C@H](NC(=O)CCC(N)C(=O)O)C(=O)NCP(C)(=O)O", "note": "(some centres not stated)", "values": [
      {"measurement": "pIC50", "setting": "Trypanosoma cruzi [1]", "value": "< 4.30"},
      {"measurement": "pIC50", "setting": "Trypanosoma cruzi [2]", "value": "< 4.30"}
    ]},
    {"smiles": "CCCP(=O)(O)CNC(=O)[C@H](CC(C)C)NC(=O)CCC(N)C(=O)O", "note": "(some centres not stated)", "values": [
      {"measurement": "pIC50", "setting": "Trypanosoma cruzi [1]", "value": "< 4.30"},
      {"measurement": "pIC50", "setting": "Trypanosoma cruzi [2]", "value": "< 4.30"}
    ]},
    {"smiles": "CCCCCCCP(=O)(O)CNC(=O)[C@H](CC(C)C)NC(=O)CCC(N)C(=O)O", "note": "(some centres not stated)", "values": [
      {"measurement": "Inhibition", "setting": "Trypanosoma cruzi [1]", "value": 31, "unit": "%"},
      {"measurement": "pIC50", "setting": "Trypanosoma cruzi [1]", "value": "< 4.30"},
      {"measurement": "pIC50", "setting": "Trypanosoma cruzi [2]", "value": "< 4.30"}
    ]}
  ]
}
